In general, inhibition in vivo refers to the percentage by which the read-out fell short of the control.

For data set [1], the system named is Rattus norvegicus. The data set can be described thus: Antiinflammatory activity in Wistar rat assessed as inhibition of carrageenan-induced hind paw edema at 20 mg/kg, po administered 30 mins before carrageenan challenge measured after 5 hrs by plethysmometer. The data set is classed as functional. A digest of the protocol: (§1)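 Wistar rats of either sex, 150–175 g, fasted 16 h, n = 6 per group. Compound given orally at 20 mg/kg as a suspension in 1% CMC in water (10 mL/kg); controls got vehicle only. After 30 min, 0.1 mL of 1% carrageenan in saline was injected subplantar into the left hind paw. Paw volume was measured by plethysmometer at 0, 3 and 5 h. Inhibition = (1 − Vt/Vc) × 100, reported as mean ± SEM.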
In general terms: The carrageenan paw model is a standard test of acute inflammation.

The subject of data set [2] is Rattus norvegicus. Kind of data set: Antiinflammatory activity in Wistar rat assessed as inhibition of carrageenan-induced hind paw edema at 20 mg/kg, po administered 30 mins before carrageenan challenge measured after 3 hrs by plethysmometer. The data set is classed as functional. The essentials: as §1
Data set [3] has as its system Rattus norvegicus. Kind of data set: Toxicity in Wistar rat assessed as appearance of ulcerogenic bleeding in stomach at 60 mg/kg, po. The data set is classed as organism-based. More on the design: dose 60 mg/kg, route oral. The conditions noted are these: in vivo. The essentials: (§2)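 Wistar rats, 160–220 g, fasted 24 h, six per group. Compound given orally at 60 mg/kg as a suspension in 1% w/v CMC (10 mL/kg); controls got vehicle only. Animals were killed under ether anaesthesia 6 h after treatment, and stomachs were opened along the greater curvature and examined for lesions and bleeding.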

Data set [4] relates to Rattus norvegicus. The data set can be described thus: Toxicity in Wistar rat assessed as appearance of ulcerogenic lesions in stomach at 60 mg/kg, po. The conditions noted are these: in vivo. The arrangement: dose 60 mg/kg, route oral. In kind it is organism-based. A digest of the protocol:
as §2

For data set [5], the target named is Prostaglandin G/H synthase 1 (Bos taurus) (UniProt O62664). The data set can be described thus: Inhibition of bovine COX1 assessed as PGE2 production preincubated for 10 mins by ELISA. A digest of the protocol: (§3)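 In vitro inhibition of bovine COX-1 and COX-2 measured with a COX inhibitor screening kit, following the Gierse et al. method.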
For data set [6], the target named is Prostaglandin G/H synthase 2 (Bos taurus) (UniProt O62698). The data set can be described thus: Inhibition of bovine COX2 assessed as PGE2 production preincubated for 10 mins by ELISA. The essentials: as §3
For orientation: In an ELISA, binding on a coated surface is turned into a signal by an enzyme label.

Activity calls are given as the source filed them. No cut-off for these calls is given here.

Chain of Prostaglandin G/H synthase 1 (Bos taurus) (O62664 whole entry): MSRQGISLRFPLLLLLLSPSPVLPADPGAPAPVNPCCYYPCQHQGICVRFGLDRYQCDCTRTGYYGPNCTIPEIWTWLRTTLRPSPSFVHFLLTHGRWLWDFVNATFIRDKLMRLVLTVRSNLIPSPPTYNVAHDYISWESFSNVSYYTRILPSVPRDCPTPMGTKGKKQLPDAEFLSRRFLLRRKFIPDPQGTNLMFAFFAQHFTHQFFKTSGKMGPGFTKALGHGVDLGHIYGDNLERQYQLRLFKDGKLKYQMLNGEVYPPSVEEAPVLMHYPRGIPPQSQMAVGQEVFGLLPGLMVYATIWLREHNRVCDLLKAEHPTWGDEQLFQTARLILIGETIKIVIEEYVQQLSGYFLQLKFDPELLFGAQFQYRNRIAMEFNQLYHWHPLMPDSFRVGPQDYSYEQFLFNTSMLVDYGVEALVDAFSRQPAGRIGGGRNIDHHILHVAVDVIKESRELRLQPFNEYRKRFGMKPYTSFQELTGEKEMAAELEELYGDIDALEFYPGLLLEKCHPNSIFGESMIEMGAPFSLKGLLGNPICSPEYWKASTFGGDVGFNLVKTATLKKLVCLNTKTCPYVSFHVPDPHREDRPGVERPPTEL
Chain of Prostaglandin G/H synthase 2 (Bos taurus) (O62698 whole entry): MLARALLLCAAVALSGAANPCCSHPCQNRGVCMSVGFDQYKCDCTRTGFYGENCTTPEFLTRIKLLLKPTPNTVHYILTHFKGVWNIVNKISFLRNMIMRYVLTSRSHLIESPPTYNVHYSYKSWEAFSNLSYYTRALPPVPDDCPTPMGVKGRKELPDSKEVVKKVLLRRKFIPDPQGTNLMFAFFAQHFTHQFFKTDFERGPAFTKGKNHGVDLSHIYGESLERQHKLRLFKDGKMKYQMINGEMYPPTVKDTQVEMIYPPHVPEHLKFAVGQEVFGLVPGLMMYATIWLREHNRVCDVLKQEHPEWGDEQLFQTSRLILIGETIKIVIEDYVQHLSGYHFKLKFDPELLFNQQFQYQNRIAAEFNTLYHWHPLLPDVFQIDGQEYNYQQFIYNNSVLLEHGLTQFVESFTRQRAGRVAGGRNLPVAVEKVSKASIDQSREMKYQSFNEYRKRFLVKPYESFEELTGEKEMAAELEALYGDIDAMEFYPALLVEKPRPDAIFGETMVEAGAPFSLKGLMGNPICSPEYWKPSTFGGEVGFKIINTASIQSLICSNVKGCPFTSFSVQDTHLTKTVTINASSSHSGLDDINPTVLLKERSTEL

`COc1cc(C)c(Cl)cc1C1=NN(c2ccc(S(N)(=O)=O)cc2)C(/C=C/c2ccccc2)C1` (centres undefined): the inhibition in vivo at 20 mg/kg came out at 52.4% in the data set on Rattus norvegicus [1] and 55.3% in the data set on Rattus norvegicus [2].
On the same counts, the results for `COc1cc(C)c(Cl)cc1C1=NN(c2ccc(S(N)(=O)=O)cc2)C(c2cc(OC)c(OC)c(OC)c2)C1` (centres undefined) are 21.4% and 34.2%.
With `COc1cc(C)c(Cl)cc1C1=NN(c2ccc(S(N)(=O)=O)cc2)C(c2ccc(N(C)C)cc2)C1` (centres undefined), the Activity entry with Rattus norvegicus [3] and with Rattus norvegicus [4] was “Non-toxic” throughout. Further, the results for the inhibition in vivo at 20 mg/kg in the data set on Rattus norvegicus [1] and in the data set with Rattus norvegicus [2] were 95.2% and 78.9%, respectively. In addition, in data set [5], the inhibition result was “inactive”. The inhibition entry in data set [6] was “Active”.
For the compound `Cc1cc(O)c(C2=NN(c3ccc(S(N)(=O)=O)cc3)C(c3ccccc3)C2)cc1Cl` (centres undefined), the inhibition in vivo at 20 mg/kg with Rattus norvegicus [1] came to 60.3%; with Rattus norvegicus [2] it was 47.4%.
On the same counts, the results for `Cc1cc(O)c(C2=NN(c3ccc(S(N)(=O)=O)cc3)C(c3ccc(Cl)cc3)C2)cc1Cl` (centres undefined) are 71.4% and 65.8%.

For the origin of these results see ChEMBL document CHEMBL1914430, “Synthesis of some new 1,3,5-trisubstituted pyrazolines bearing benzene sulfonamide as anticancer and anti-inflammatory agents” (Bioorg Med Chem Lett, 2011).
